In PubChem BioAssay:
Calls of active or inactive are those of the source.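 How the source made its calls, unless noted: active means GFP response above 150% of the DMSO level; inconclusive means fewer than 70 events counted for a yeast strain; inactive means the rest.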

Tests used:
[1] = RPL19A-GFP modulators, yeast TOR pathway, confirmation, cell-based, S. cerevisiae, flow cytometry, cherry picks, mother/daughter gates (AID 2270;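 active means GFP response below 50% of the DMSO control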); conditions: S. cerevisiae RPL19A-GFP strain, 3 h, at 10 µM, stronger effect = lower value, 100 = same GFP as DMSO wells
[2] = LAP4-GFP expression modulators in yeast, confirmation, cell-based, cherry picks, flow cytometry, mother/daughter gates (AID 2271;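 active means GFP response above 150% of the DMSO control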;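 further: ratio of sample to DMSO plate mean so 100% equals DMSO level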); conditions: S. cerevisiae LAP4-GFP strain, 3 h, at 10 µM, stronger effect = higher value, 100 means same as DMSO control
Summary of the method: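 Material: Alexa 633-stained baker's yeast GFP-fusion strain; Compound dosing: single test-compound dose, 10 µM final; Incubation: 30 °C, 3 h compound incubation, rotating; Detection: HT flow cytometry, GFP fluorescence channel; Control set: positive rapamycin (400 ng/mL), negative DMSO.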

[3] = modulators of MEP2-GFP levels in yeast, confirmation, S. cerevisiae, flow cytometry GFP, cherry picks (AID 2272;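 active means GFP response above 150% of the DMSO control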;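 further: ratio of well signal to plate DMSO mean so 100% equals DMSO level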); conditions: S. cerevisiae MEP2-GFP strain, 3 h, at 10 µM, stronger effect = higher value
[4] = AGP1-GFP expression modulators, hit retest, confirmation, cell-based, flow cytometry, S. cerevisiae, cherry picks (AID 2273);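 further: median GFP channel fluorescence over the whole cell population gate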; conditions: S. cerevisiae AGP1-GFP strain, 3 h, at 10 µM
[5] = modulators of CIT2-GFP expression in yeast, confirmation, S. cerevisiae, GFP fusion, cherry picks, mother/daughter gates (AID 2274); conditions: S. cerevisiae CIT2-GFP strain, flow cytometry, 3 h, at 10 µM, stronger effect = higher value
[6] = measured here: daughter cell gate
[7] = measured here: mother cell gate
[8] = measured here: daughter cell gate response
[9] = measured here: mother cell gate response

Compound	GFP response vs DMSO [1]	GFP response vs DMSO [1, 6] [%]	GFP response vs DMSO [1, 7] [%]	GFP response relative to DMSO [2]	GFP response relative to DMSO [2, 8] [%]	GFP response relative to DMSO [2, 9] [%]	GFP response vs DMSO [3]	GFP response, % of DMSO [4]	GFP response, % of DMSO [5]	GFP response, % of DMSO [5, 6] [%]	GFP response, % of DMSO [5, 7] [%]
O=[N+]([O-])/C=C/c1cn(Cc2ccc(Cl)cc2)c2ccccc12	105% (inactive)	102	103	95% (inactive)	95.6	96.2	100% (inactive)	98.3% (inactive)	106% (inactive)	106	102
O=C(c1ccc([N+](=O)[O-])o1)N1CCN(c2nc3ccc(F)cc3s2)CC1	99.8% (inactive)	100	98.4	111% (inactive)	109	115	105% (inactive)	87.7% (inactive)	101% (inactive)	103	96.1
COc1ccc(-c2[nH]ncc2-c2ccc(Cl)cc2)c(O)c1	101% (inactive)	97.8	99.4	103% (inactive)	100	105	102% (inactive)	93.7% (inactive)	104% (inactive)	101	105
O=C(/C=C/c1ccc(F)cc1)NC(=S)NNC(=O)c1cnccn1	108% (inactive)	89.8	105	313% (active)	146	301	132% (inactive)	83.4% (inactive)	124% (inactive)	101	113
COc1cccc2cc(C(=O)N3CCN(C/C=C/c4ccccc4)CC3)c(=O)oc12	98.6% (inactive)	99.6	98	97% (inactive)	95.9	98.4	103% (inactive)	96.7% (inactive)	95.9% (inactive)	93.8	96.8
O=S(=O)(/N=C(\Sc1ccc(Cl)cc1)c1ccccc1)c1ccccc1	93.1% (inactive)	94.4	90.2	182% (active)	145	178	99.3% (inactive)	101% (inactive)	90.3% (inactive)	92.3	83.7
O=[N+]([O-])c1cc(C(F)(F)F)ccc1Sc1ccccn1	102% (inactive)	101	101	97.4% (inactive)	98.7	98.3	102% (inactive)	99.2% (inactive)	104% (inactive)	103	103
COc1ccc(/C=C2/C(=O)ON=C2c2ccccc2)cc1OC	102% (inactive)	107	99.2	101% (inactive)	102	99.5	102% (inactive)	101% (inactive)	102% (inactive)	106	95.6
Cc1cc2ccccn2c1C(=O)c1ccc([N+](=O)[O-])o1	102% (inactive)	106	94.6	195% (active)	182	196	132% (inactive)	109% (inactive)	98.4% (inactive)	106	87.8
COc1cccc(/C=N/NC(=O)CCC(=O)Nc2ccc(Br)cc2)c1	98.9% (inactive)	100	98	90.6% (inactive)	92.9	90.3	108% (inactive)	100% (inactive)	98.6% (inactive)	101	99.3
Cc1c(Br)c(O)c(Br)c2sc(=O)oc12	96.2% (inactive)	101	94.2	125% (inactive)	123	129	105% (inactive)	101% (inactive)	97.3% (inactive)	101	94.4
Cc1nc2c(-c3ccc(F)cc3)c(C)nn2c(N2CCOCC2)c1C	100% (inactive)	101	100	96.5% (inactive)	96.5	97.5	104% (inactive)	98.7% (inactive)	104% (inactive)	104	101
O=C(O)C1CCN(S(=O)(=O)c2ccc(Oc3ccccc3)cc2)CC1	98% (inactive)	98.3	98.8	97.7% (inactive)	97.9	96.5	104% (inactive)	96.7% (inactive)	99.3% (inactive)	100	98
Cc1ccc(C(=O)Oc2oc(-c3ccco3)nc2C=Nc2ccc(Cl)cc2)cc1	102% (inactive)	98.3	98.8	207% (active)	168	205	110% (inactive)	93.8% (inactive)	106% (inactive)	111	98
O=C(/C=C/c1ccccc1)Nc1ncn[nH]1	97.4% (inactive)	97.3	96	135% (inactive)	125	137	102% (inactive)	98% (inactive)	97.8% (inactive)	100	94.5
COc1cc(C(O)P(=O)(OCC(C)C)OCC(C)C)cc(OC)c1OC (configuration not stated)	99.5% (inactive)	99.8	99.7	100% (inactive)	102	98.5	104% (inactive)	100% (inactive)	101% (inactive)	100	99.1
Oc1ccc(Cl)cc1-c1cc(-c2ccco2)[nH]n1	103% (inactive)	100	104	95% (inactive)	94.1	96.2	109% (inactive)	88.2% (inactive)	102% (inactive)	99.7	101
CCOc1cccc(C(=O)Nc2ccc(NC(=O)c3cc4ccccc4o3)c(OC)c2)c1	96.2% (inactive)	96.4	97.2	91.5% (inactive)	91.2	90.8	98.3% (inactive)	94.8% (inactive)	103% (inactive)	103	102
O=C(c1cc([N+](=O)[O-])cc([N+](=O)[O-])c1)N(Cc1nnc(-c2ccccc2Cl)o1)C1CC1	102% (inactive)	101	105	96.2% (inactive)	97.2	99.3	102% (inactive)	97.2% (inactive)	107% (inactive)	103	109
Cc1ccccc1C(=O)NNC(=S)NC(=O)c1ccc(Cl)cc1Cl	104% (inactive)	105	104	143% (inactive)	124	140	118% (inactive)	97.1% (inactive)	101% (inactive)	109	94.5
S=c1[nH]nc(-c2ccco2)n1/N=C/C(Cl)=C/c1ccccc1	98.4% (inactive)	98.5	98.3	129% (inactive)	121	131	112% (inactive)	95.6% (inactive)	97.8% (inactive)	100	94.5
N#C/C(=C\c1c(N2CCN(c3ccccc3)CC2)nc2ccccn2c1=O)C(N)=O	104% (inactive)	99.1	99.3	97% (inactive)	97.5	98.4	105% (inactive)	106% (inactive)	98.8% (inactive)	99.2	88.2
CCc1sc(C(=O)N2CCc3ccccc32)cc1C	94.9% (inactive)	93.3	94.6	114% (inactive)	111	114	99.3% (inactive)	96.8% (inactive)	87.5% (inactive)	85.2	88.2
O=C1C(Cl)=C(N2CCN(Cc3ccccc3)CC2)C(=O)N1Cc1ccccc1	97% (inactive)	98.1	98	99.5% (inactive)	101	98.4	94.7% (inactive)	102% (inactive)	100% (inactive)	101	99.3
CCOC(=O)c1ccc(NC(=O)c2ccc3c(c2)C(=O)N(Cc2cccnc2)C3=O)cc1	100% (inactive)	99.6	100	94.1% (inactive)	96	94	102% (inactive)	99.3% (inactive)	99.7% (inactive)	101	98.5
Cc1ccc(/C(C#N)=C\c2ccc(N3CCOCC3)o2)cc1	97.8% (inactive)	97.1	98	102% (inactive)	104	103	109% (inactive)	99.4% (inactive)	98.8% (inactive)	99.2	99.3
CC(=O)S[C@@H]1CC2=CC(=O)CC[C@]2(C)[C@H]2CC[C@@]3(C)[C@@H](CC[C@@]34CCC(=O)O4)[C@H]12	101% (inactive)	99.2	100	97.4% (inactive)	97.2	98.3	100% (inactive)	95.9% (inactive)	99.1% (inactive)	96.5	98.7
